What is called IC50 is the concentration at which inhibition is half-maximal.

We go through 13 compounds from paper PMC10784678 (Food Chemistry: X, 2023).

Assay [1] can be described thus: ABTS radical scavenging activity. The conditions noted are these: positive control. The procedure, abridged:
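Test fractions in 70 % ethanol at 2–8 µg/mL; positive control at 1–7 µg/mL. Radical made by holding 7 mM ABTS with 0.14 M K₂S₂O₈ for 14 h, then diluted 35-fold in anhydrous ethanol. Sample mixed with radical solution, 6 min dark at 30°C, A734.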

Assay [2] relates to Caco-2 cells. The assay can be described thus: Cytoprotective activity against H2O2-induced cell apoptosis. The class given is cell-based. The conditions noted are these: positive control 10 μg/mL; H2O2 group 23.84 %, control 3.92 %.
For assay [3], the system named is Caco-2 cells. The experiment in a line: Inhibition of H2O2-induced intracellular ROS production. The class given is cell-based. The conditions noted are these: positive control 10 μg/mL, 1.0 mmol/L H2O2 6 h; H2O2 group 181.61 %.
Assay [4] in a line: DPPH radical scavenging activity. The conditions noted are these: positive control. The procedure, abridged:
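Test fractions in 80 % methanol at 2–14 µg/mL; positive control at 1–7 µg/mL. 50 µL sample plus 200 µL 0.1 mM DPPH in methanol, kept from light and shaken 30 min, then read at 517 nm.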
A general note: DPPH is a stable violet radical that fades when it is reduced.

The target of assay [5] is T1, DPP-IV (Homo sapiens, UniProt P27487). The assay can be described thus: biochemical.
T1 sequence (P27487 whole entry): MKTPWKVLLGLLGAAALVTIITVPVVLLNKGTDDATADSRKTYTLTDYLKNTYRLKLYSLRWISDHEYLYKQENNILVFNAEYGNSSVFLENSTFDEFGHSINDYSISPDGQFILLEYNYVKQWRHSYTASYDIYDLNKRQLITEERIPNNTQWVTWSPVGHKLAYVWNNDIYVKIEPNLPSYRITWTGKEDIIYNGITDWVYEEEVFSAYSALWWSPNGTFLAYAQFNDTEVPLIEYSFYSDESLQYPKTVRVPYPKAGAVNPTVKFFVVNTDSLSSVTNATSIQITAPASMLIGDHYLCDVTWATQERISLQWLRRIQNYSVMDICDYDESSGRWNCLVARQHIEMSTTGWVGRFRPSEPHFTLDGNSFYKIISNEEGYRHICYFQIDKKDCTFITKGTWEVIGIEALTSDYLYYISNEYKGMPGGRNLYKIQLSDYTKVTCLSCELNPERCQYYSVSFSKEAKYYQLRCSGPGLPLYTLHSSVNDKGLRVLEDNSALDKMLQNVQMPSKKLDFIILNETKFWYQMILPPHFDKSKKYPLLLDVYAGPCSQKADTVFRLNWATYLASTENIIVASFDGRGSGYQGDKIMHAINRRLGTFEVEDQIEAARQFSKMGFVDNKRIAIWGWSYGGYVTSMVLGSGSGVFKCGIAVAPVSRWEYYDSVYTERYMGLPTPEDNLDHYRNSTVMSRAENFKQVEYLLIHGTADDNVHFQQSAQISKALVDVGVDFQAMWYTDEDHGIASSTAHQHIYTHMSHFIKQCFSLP
The target in assay [6] is T1, DPP-IV. The conditions noted are these: read-out: IC50 DPP-IV; ref Li et al., 2022; cited from earlier work.
A further assay addresses α-glucosidase (Saccharomyces cerevisiae, UniProt P53341). Particulars: read-out: IC50 α-glucosidase; ref Tan et al. (2017); cited from earlier work.
[7] abbreviates: read-out: IC50 DPP-Ⅳ, phenolic standards.

Structures are written as SMILES. Values after ≈ are worked out from the molar mass of the structure shown. Read-outs that look alike come from different tables or passages of the source.

Sequence of α-glucosidase (P53341 whole entry): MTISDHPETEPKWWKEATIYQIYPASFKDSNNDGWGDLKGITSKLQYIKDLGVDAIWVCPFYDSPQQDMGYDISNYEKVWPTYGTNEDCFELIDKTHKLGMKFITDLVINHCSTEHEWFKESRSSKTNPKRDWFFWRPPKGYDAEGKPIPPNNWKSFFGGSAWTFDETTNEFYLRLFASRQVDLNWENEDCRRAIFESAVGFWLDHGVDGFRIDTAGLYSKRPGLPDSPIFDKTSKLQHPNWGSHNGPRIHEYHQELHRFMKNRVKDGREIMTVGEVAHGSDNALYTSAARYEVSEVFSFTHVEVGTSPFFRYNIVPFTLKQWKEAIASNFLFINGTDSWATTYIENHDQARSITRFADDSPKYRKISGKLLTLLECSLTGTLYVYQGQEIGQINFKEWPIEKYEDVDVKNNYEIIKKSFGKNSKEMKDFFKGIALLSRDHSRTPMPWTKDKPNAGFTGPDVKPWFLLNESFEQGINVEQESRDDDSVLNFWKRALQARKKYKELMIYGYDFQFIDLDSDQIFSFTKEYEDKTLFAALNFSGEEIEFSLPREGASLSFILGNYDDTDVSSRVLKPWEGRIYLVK

With `O=C1O[C@H]([C@@H](O)CO)C(O)=C1O` [Vc], in assay [1], the “IC50 ABTS radical scavenging” value turned out to be 3.58 ± 0.03 µg/mL (≈ 20.3 µM). In the assay on Caco-2 cells [2], this compound returned an apoptosis rate of 6.58%. The “intracellular ROS level” value in the assay on Caco-2 cells [3] amounted to 110.92%. For the same compound, the “IC50 DPPH radical scavenging” value in assay [4] worked out at 1.93 ± 0.01 µg/mL (≈ 11 µM).

For `O=C(O)/C=C/c1ccc(O)c(O)c1` [Caffeic acid], the half-maximal inhibitory concentration (IC50) against DPP-IV [5] was determined as 162.48 ± 0.16 µM.

The compound `Oc1cc(O)c2c(c1)O[C@H](c1ccc(O)c(O)c1)[C@H](O)C2` [(-) - Epicatechin] showed an IC50 at DPP-IV [5] of 104.3 ± 0.95 µM.

As for `O=C(/C=C/c1ccc(O)c(O)c1)O[C@@H]1C[C@](O)(C(=O)O)C[C@@H](O)[C@H]1O` [Chlorogenic acid], the IC50 against DPP-IV [5] was 31.2 ± 2.58 µM; at DPP-IV [6] it was 78.8 µM. `O=C1c2c(O)cc(O)cc2OC(c2ccc(O)c(O)c2)C1O` (centres unmarked) [Taxifolin]: the 50% inhibitory concentration (IC50) against DPP-IV [5] worked out at 78.92 ± 0.62 µM.

Consider `O=C(O)c1ccc(O)c(O)c1` [Protocatechuic acid], for which the IC50 on DPP-IV [5] is over 200 µM. Regarding `Oc1cc(O)c2c(c1)O[C@H](c1ccc(O)c(O)c1)[C@@H](O)C2` [catechin], on α-glucosidase, the IC50 is 13.4 µM. `Oc1cc(O)c2c(c1)O[C@H](c1cc(O)c(O)c(O)c1)[C@@H](O)C2` [Gallocatechin] came in with a half-inhibitory concentration (IC50) against DPP-IV [5] of 81.9 ± 2.54 µM. Consider `O=C(O)c1ccccc1O` [Salicylic acid], for which, on DPP-IV [5], the IC50 is over 200 µM.

In turn, `O=C(O)[C@]1(O)C[C@@H](O)[C@@H](O)[C@H](O)C1` [Quinic acid] showed an IC50 on DPP-IV [5] of over 200 µM.

`COC(=O)[C@]1(O)C[C@@H](O)[C@@H](O)[C@H](OC(=O)/C=C/c2ccc(O)c(O)c2)C1` [Methyl chlorogenic acid]: on DPP-IV [5] (setting [7]), the IC50 is 192 ± 1.93 µM. For the compound `Oc1cc(O)c2c(c1)O[C@H](c1ccc(O)c(O)c1)[C@@H](O)C2` [(+) - Catechin], on DPP-IV [5] (setting [7]), the IC50 amounted to 132.8 ± 0.99 µM.

On DPP-IV [5], `Oc1cc(O)c2c(c1)O[C@H](c1ccc(O)c(O)c1)[C@H](O)[C@H]2c1c(O)cc(O)c2c1O[C@H](c1ccc(O)c(O)c1)[C@@H](O)C2` [Procyanidin B1] came in with an IC50 of over 200 µM.
